The subject of series [1] is Coxsackievirus. Put plainly: Lowest concentration to reduce viral effect by 50% or more against coxsackie virus A21. The format is functional. The essentials: (§1)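 HeLa monolayers were seeded at (1.0-1.3) × 10^5 cells/well, grown 24 h at 36 °C in 5% CO2 to 60–75% cover, then refed with maintenance medium (1-2% heat-inactivated FCS) containing two-fold serial compound dilutions made from a 200 μg/mL stock in Me2SO/medium, with final Me2SO ≤0.1%. Cells were challenged with 10-100 TCID50 virus, and CPE was read microscopically at 48 and 72 h. MIC50 was the lowest concentration giving ≥50% CPE reduction versus virus control. Cytotoxicity was the lowest concentration causing cell death, a growth change or a morphology change in uninfected cultures.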

Series [2] deals with Coxsackievirus. Kind of series: Ratio of the MIC50 of 6-(4-Nitro-phenoxy)-nicotinonitrile compared to compound obtained in the same test for coxsackie A21. Format: functional. The method in brief: (§2)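 Relative activity was calculated as the MIC50 of the positive control 5-cyano-2-(4-nitrophenoxy)pyridine divided by the MIC50 of the test compound. Both were measured in parallel in the same HeLa CPE test (48/72 h microscopic reading) against RV-1A, RV-2 or coxsackievirus A21.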

Series [3] deals with Enterovirus. Put plainly: Ratio of the MIC50 of 6-(4-Nitro-phenoxy)-nicotinonitrile compared to compound obtained in the same test for Rhinovirus (RV)-2. The format is functional. The essentials: as §2
The test system of series [4] is Enterovirus. Put plainly: Ratio of the MIC50 of 6-(4-Nitro-phenoxy)-nicotinonitrile compared to compound obtained in the same test for Rhinovirus (RV)-1A. The format is functional. The method in brief:
as §2

For series [5], the system named is Enterovirus. Kind of series: Lowest concentration to reduce viral effect by 50% or more against Rhinovirus (RV)-2. Format: functional. The method in brief: as §1
The test system of series [6] is Enterovirus. Kind of series: Lowest concentration to reduce viral effect by 50% or more against Rhinovirus (RV)-1A. The format is functional. The essentials: as §1
In a further series the test system is HeLa. Put plainly: Cytotoxicity concentration in HeLa cells. To be noted: human. The format is cell-based. The essentials: as §1

The record followed here is ChEMBL document CHEMBL1123507, “Antipicornavirus activity of substituted phenoxybenzenes and phenoxypyridines” (J Med Chem, 1986).

The structures appear in SMILES notation. Converted amounts (≈) assume the structure as drawn.

In the case of `CC(=O)c1ccc(Oc2ccc([N+](=O)[O-])cc2C#N)cc1`, the MIC50 stood at 3.5 µM (≈ 0.988 µg/mL) in the series on Coxsackievirus [1], 11.1 µM (≈ 3.13 µg/mL) against Enterovirus [5] and 22.2 µM (≈ 6.27 µg/mL) in the series with Enterovirus [6]. Also, the values for the Relative activity in the series on Coxsackievirus [2], in the series with Enterovirus [3] and in the series with Enterovirus [4] were 0.68, 1.2 and 0.59, respectively. Also, in the series on HeLa, the Toxicity was more than 177 µM.
`Cc1ccc(Oc2ccc(C#N)cn2)cc1`: the values for the MIC50 against Coxsackievirus [1], in the series with Enterovirus [5] and against Enterovirus [6] were 60 µM (≈ 12.6 µg/mL), 30 µM (≈ 6.31 µg/mL) and 60 µM (≈ 12.6 µg/mL), respectively. Besides, the Relative activity in the series with Coxsackievirus [2] is on record as 0.43; in the series on Enterovirus [3] it was 1.7; in the series on Enterovirus [4] it was 0.43. For the same compound, the Toxicity in the series with HeLa is 476 µM.
Turning to `CS(=O)(=O)c1ccc(Oc2ccc(Br)cc2)cc1`, the results for the MIC50 against Coxsackievirus [1], with Enterovirus [5] and against Enterovirus [6] were 7.6 µM (≈ 2.49 µg/mL), 1 µM (≈ 0.327 µg/mL) and 1.9 µM (≈ 0.622 µg/mL), respectively. Moreover, the Relative activity with Coxsackievirus [2] is given as 2.5; in the series on Enterovirus [3], 19.7; in the series on Enterovirus [4], 9.8. The Toxicity with HeLa was found to be 38 µM.
On to `CS(=O)(=O)c1ccc(Oc2ccc([N+](=O)[O-])cc2)cc1`, for which the MIC50 with Coxsackievirus [1] is 0.85 µM (≈ 0.249 µg/mL); in the series on Enterovirus [5] it was 21.3 µM (≈ 6.25 µg/mL); against Enterovirus [6], 42.7 µM (≈ 12.5 µg/mL). The Relative activity with Coxsackievirus [2] came out at 6.1; in the series on Enterovirus [3] it was 2.4; in the series on Enterovirus [4], 1.2. The Toxicity with HeLa was determined as 171 µM.
Consider `N#Cc1cc([N+](=O)[O-])ccc1Oc1cccc2ccccc12`, for which the results for the MIC50 in the series with Coxsackievirus [1], in the series with Enterovirus [5] and in the series with Enterovirus [6] were 10.8 µM (≈ 3.14 µg/mL), 1.1 µM (≈ 0.319 µg/mL) and 4.3 µM (≈ 1.25 µg/mL), respectively. The Relative activity is recorded as 1.2 with Coxsackievirus [2], 11.8 in the series with Enterovirus [3] and 6 in the series with Enterovirus [4]. In the series with HeLa, this compound returned a Toxicity of more than 172 µM.
Take `O=C(O)c1cc([N+](=O)[O-])ccc1Oc1ccc(Cl)c(Cl)c1`: the MIC50 against Coxsackievirus [1] stood at 76.2 µM (≈ 25 µg/mL); with Enterovirus [5], 38.1 µM (≈ 12.5 µg/mL); against Enterovirus [6], 19 µM (≈ 6.23 µg/mL). The Relative activity in the series on Coxsackievirus [2] is on record as 0.34; in the series on Enterovirus [3] it was 1.4; in the series on Enterovirus [4], 2.7. The compound further registered a Toxicity in the series with HeLa of 305 µM.
On to `N#Cc1cc([N+](=O)[O-])ccc1Oc1ccc(Cl)cc1Cl`, for which the MIC50 with Coxsackievirus [1] was found to be 3.9 µM (≈ 1.21 µg/mL); in the series on Enterovirus [5] it was 0.52 µM (≈ 0.161 µg/mL); against Enterovirus [6] it was 0.97 µM (≈ 0.3 µg/mL). Besides, the Relative activity in the series with Coxsackievirus [2] is 13.3; with Enterovirus [3], 49.8; in the series with Enterovirus [4], 85.6. Further, the Toxicity in the series with HeLa was more than 324 µM.
With `N#Cc1cc([N+](=O)[O-])ccc1Oc1cc(Cl)ccc1Cl`, the figures for the MIC50 in the series on Coxsackievirus [1], against Enterovirus [5] and in the series on Enterovirus [6] were 2 µM (≈ 0.618 µg/mL), 0.52 µM (≈ 0.161 µg/mL) and 0.26 µM (≈ 0.0804 µg/mL), respectively. Further, the figures for the Relative activity in the series with Coxsackievirus [2], in the series on Enterovirus [3] and with Enterovirus [4] were 13, 25 and 50, respectively. This compound also gave a Toxicity in the series on HeLa of more than 162 µM.
Regarding `N#Cc1cc([N+](=O)[O-])ccc1Oc1c(Cl)cccc1Cl`, the MIC50 worked out at 16.2 µM (≈ 5.01 µg/mL) in the series with Coxsackievirus [1], 0.52 µM (≈ 0.161 µg/mL) with Enterovirus [5] and 3.9 µM (≈ 1.21 µg/mL) in the series with Enterovirus [6]. The Relative activity in the series on Coxsackievirus [2] came to 0.8; with Enterovirus [3], 25; with Enterovirus [4], 5.3. In the series on HeLa, this compound returned a Toxicity of more than 65 µM.
